{"source": "paper PMC4251658", "about": "(Biochemistry, 2012)", "molecules": {"B1": {"name": "His6-tagged PCP hydroxylase (pentachlorophenol hydroxylase, PcpB) (enzyme, Sphingobium chlorophenolicum, UniProt P42535 1-538, looked up)", "chain": "MSTYPINAPGQSADAAVLIVGGGPTGLIAANELLRRGVSCRMIDRLPVAHQTSKSCTIHARSMEMMEHIGIAARYIETGVRSNGFTFNFENTDANALLDFSVLPGRYPFITIYNQNETERVLRHDLEATYSFQPEWGTQLLALNQDENGIRADLRLKDGTKQTISPRWVIGADGVRSRVRECLGIAYEGEDYEENVLQMMDVGIQDFEAGDDWIHYFIGQDKFVFVTKLPGSNYRVIISDLGGANKSNLEETREAFQGYLSSFDDHATLDEPRWATKWRVWKRMATAYRKGNVFLAGDAAHCHSPSGGSGMNVGMQDAFNLGWKIAMVERGEAKPDLLDTYHTERTPVAQQLLEGTHAMHEIIMGHGKGLTDRIELTQAPGWHDAATYRVSGMSYNYRDQLVSFNDDRLAGPSAGDRIPDAELAPRIRLFDLVRNTRPTLLVAPATEAEVAEAEKLRDLIREQWPLVKPVLVRPQGSEESIEGDVHVDSYGQLKREWGDNAKGWAALLRPDNYIHARAGLDRGDLLVQAIDAMLVRCA"}}, "key": {"PCP hydroxylase [1]": {"biological_target": "T1, PCP hydroxylase (Sphingobium chlorophenolicum, UniProt P42535)", "T1 sequence (P42535 1-538)": "B1 chain", "assay": "Hydrogen peroxide assay", "assay_type": "biochemical", "conditions": "100 μM substrate, 160 μM NADPH", "procedure,_shortened": "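Reaction samples or H2O2 standards were added to freshly prepared reagent (250 μM Fe(II) ammonium sulfate, 25 mM H2SO4, 100 μM xylenol orange, 100 mM sorbitol) and incubated 30–45 min at room temperature. A560 was read against a prior standard curve. Reactions contained substrate or effector (100 μM) and NADPH (160 μM), run in triplicate; average rates came from at least three separate experiments.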"}, "PCP hydroxylase [2]": {"biological_target": "T1, PCP hydroxylase", "assay_type": "biochemical", "conditions": "100 μM substrate, 160 μM NADPH"}, "[3]": {"conditions": "phenolic proton, in solution; cited from earlier work"}, "PCP hydroxylase [4]": {"tested_on": "PCP hydroxylase", "conditions": "cited from earlier work"}, "PCP hydroxylase [5]": {"biological_target": "T1, PCP hydroxylase", "assay": "Spectroscopic assays of enzyme activity, steady-state kinetic parameters", "assay_type": "biochemical", "conditions": "160 μM NADPH; for kcat for hydroxylation reaction: in the presence of 6 mM β-ME, ambient O2 (apparent)"}, "PCP hydroxylase [6]": {"biological_target": "T1, PCP hydroxylase", "assay": "HPLC analysis of the products formed by PCP hydroxylase", "assay_type": "biochemical", "conditions": "for PCP, reaction components after 1 min incubation at room temperature / TCHQ, reaction components after 1 min incubation at room temperature / THTH, reaction components after 1 min incubation at room temperature / TCP, reaction components after 1 min incubation at room temperature: reactant 100 μM, PCP hydroxylase 10 μM, NADPH 300 μM", "procedure,_shortened": "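His6-tagged enzyme expressed in E. coli M15(pReP4). Substrate (100 μM) in 50 mM potassium phosphate pH 7.5 with 25 μM ascorbate, plus 6 mM β-ME where included to trap TCBQ as THTH. Enzyme (10 μM) and NADPH (300 μM) added as indicated, 1 min at room temperature. Quenched into ethyl acetate with p-nitrophenol internal standard, dried, redissolved in TFA/acetonitrile; HPLC detection at 295, 310 and 350 nm.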"}, "PCP hydroxylase [7]": {"biological_target": "T1, PCP hydroxylase", "assay": "Determination of dissociation constants by absorbance spectroscopy", "assay_type": "binding", "conditions": "titration at constant enzyme concentration"}, "SEC": {"biological_target": "the molecule itself", "assay": "SEC"}, "[8]": {"conditions": "in the presence of 5 mM ascorbate"}}, "note": "Values joined by “and” are separate entries in the source; they are usually repeats but may differ in a detail not shown here. Identical values can stand only once. Like-named read-outs stand apart in the source and are kept apart here. Marks after values point to notes of the source that are not given here.", "data": [{"molecule": "Oc1c(Cl)cc(Cl)cc1Cl", "note": "[2,4,6-triCP, 2,4,6-trichlorophenol]", "values": [{"measurement": "H2O2 appearance", "setting": "PCP hydroxylase [1]", "result": "0.0012 ± 0.0002", "unit": "s⁻¹"}, {"measurement": "NADPH /product", "setting": "PCP hydroxylase [2]; [8]", "result": "1.5^b"}, {"measurement": "NADPH disappearance", "setting": "PCP hydroxylase [2]; [8]", "result": "0.0048 ± 0.003^b s^−1"}, {"measurement": "Product appearance", "setting": "PCP hydroxylase [2]; [8]", "result": "0.0033 ± 0.0002^b s^−1"}]}, {"molecule": "Oc1c(Cl)cccc1Cl", "note": "[2,6-DCP, 2,6-dichlorophenol]", "values": [{"measurement": "H2O2 appearance", "setting": "PCP hydroxylase [1]", "result": "0.0011 ± 0.0002", "unit": "s⁻¹"}, {"measurement": "NADPH /product", "setting": "PCP hydroxylase [2]", "result": 0.9}, {"measurement": "NADPH disappearance", "setting": "PCP hydroxylase [2]", "result": "0.051 ± 0.004", "unit": "s⁻¹"}, {"measurement": "Product appearance", "setting": "PCP hydroxylase [2]", "result": "0.060 ± 0.002", "unit": "s⁻¹"}, {"measurement": "extent of uncoupling (in words)", "setting": "PCP hydroxylase [2]", "result": "no uncoupling"}]}, {"molecule": "Oc1cc(Cl)c(Cl)c(Cl)c1", "note": "[3,4,5-triCP, 3,4,5-trichlorophenol]", "values": [{"measurement": "NADPH disappearance", "setting": "PCP hydroxylase [2]", "result": "0.012 ± 0.001", "unit": "s⁻¹"}, {"measurement": "Product appearance", "setting": "PCP hydroxylase [2]", "result": "none"}, {"measurement": "extent of uncoupling (in words)", "setting": "PCP hydroxylase [2]", "result": "complete uncoupling"}]}, {"molecule": "Oc1ccc(Cl)c(Cl)c1", "note": "[3,4-DCP]", "values": [{"measurement": "NADPH disappearance", "setting": "PCP hydroxylase [2]", "result": "0.0045 ± 0.0010", "unit": "s⁻¹"}, {"measurement": "Product appearance", "setting": "PCP hydroxylase [2]", "result": "none"}, {"measurement": "extent of uncoupling (in words)", "setting": "PCP hydroxylase [2]", "result": "complete uncoupling"}]}, {"molecule": "Oc1cc(Cl)cc(Cl)c1", "note": "[3,5-DCP, 3,5-dichlorophenol]", "values": [{"measurement": "H2O2 appearance", "setting": "PCP hydroxylase [1]", "result": "0.0029 ± 0.0006", "unit": "s⁻¹"}, {"measurement": "NADPH disappearance", "setting": "PCP hydroxylase [2]", "result": "0.0079 ± 0.0016", "unit": "s⁻¹"}, {"measurement": "Product appearance", "setting": "PCP hydroxylase [2]", "result": "none"}, {"measurement": "extent of uncoupling (in words)", "setting": "PCP hydroxylase [2]", "result": "complete uncoupling"}]}, {"molecule": "Oc1c(Cl)c(Cl)c(Cl)c(Cl)c1Cl", "note": "[PCP, pentachlorophenol]", "values": [{"measurement": "pKa", "setting": "[3]", "result": 4.5}, {"measurement": "NADPH consumed for each PCP consumed", "setting": "PCP hydroxylase [4]", "result": 2, "unit": "equivalents"}, {"measurement": "O2 consumed for each PCP consumed", "setting": "PCP hydroxylase [4]", "result": 1.4, "unit": "equivalents"}, {"measurement": "kcat for hydroxylation reaction", "setting": "PCP hydroxylase [5]", "result": "0.024 s^−1 and 0.024 ± 0.002^a,b s^−1"}, {"measurement": "H2O2 appearance", "setting": "PCP hydroxylase [1]", "result": "0.0070 ± 0.0009", "unit": "s⁻¹"}, {"measurement": "PCP, reaction components after 1 min incubation at room temperature", "setting": "PCP hydroxylase [6]; no β-ME, 25 μM ascorbate", "result": "75 ± 1"}, {"measurement": "TCHQ, reaction components after 1 min incubation at room temperature", "setting": "PCP hydroxylase [6]; no β-ME, 25 μM ascorbate", "result": "18 ± 1"}, {"measurement": "PCP, reaction components after 1 min incubation at room temperature", "setting": "PCP hydroxylase [6]; β-ME 6, 25 μM ascorbate", "result": "70 ± 2"}, {"measurement": "THTH, reaction components after 1 min incubation at room temperature", "setting": "PCP hydroxylase [6]; β-ME 6, 25 μM ascorbate", "result": "28 ± 2"}, {"measurement": "NADPH /product", "setting": "PCP hydroxylase [2]; [8]", "result": "1.3^b"}, {"measurement": "NADPH disappearance", "setting": "PCP hydroxylase [2]; [8]", "result": "0.025 ± 0.001^b s^−1"}, {"measurement": "Product appearance", "setting": "PCP hydroxylase [2]; [8]", "result": "0.020 ± 0.003^b s^−1"}]}, {"molecule": "Oc1c(Cl)c(Cl)c(O)c(Cl)c1Cl", "note": "[TCHQ, tetrachlorohydroquinone]", "values": [{"measurement": "concentration above which substrate inhibition is seen", "setting": "PCP hydroxylase [5]; 6 mM β-ME", "result": "> 40", "unit": "µM"}, {"measurement": "kcat for hydroxylation reaction", "setting": "PCP hydroxylase [5]", "result": "> 0.015^a,b s^−1"}, {"measurement": "H2O2 appearance", "setting": "PCP hydroxylase [1]", "result": "0.035 ± 0.005", "unit": "s⁻¹"}, {"measurement": "conversion to THTH", "setting": "PCP hydroxylase [6]; incubation with the enzyme in the presence of NADPH and β-ME for one minute", "result": 23, "unit": "%"}, {"measurement": "TCHQ, reaction components after 1 min incubation at room temperature", "setting": "PCP hydroxylase [6]; β-ME 6, 25 μM ascorbate", "result": "77 ± 2"}, {"measurement": "THTH, reaction components after 1 min incubation at room temperature", "setting": "PCP hydroxylase [6]; β-ME 6, 25 μM ascorbate", "result": "23 ± 2"}, {"measurement": "NADPH /product", "setting": "PCP hydroxylase [2]; in the presence of 6 mM β-ME", "result": "6.3^c"}, {"measurement": "NADPH disappearance", "setting": "PCP hydroxylase [2]; in the presence of 6 mM β-ME", "result": "0.030 ± 0.003^c s^−1"}, {"measurement": "Product appearance", "setting": "PCP hydroxylase [2]; in the presence of 6 mM β-ME", "result": "0.0048 ± 0.0004^c s^−1"}, {"measurement": "Dissociation constants (in words)", "setting": "PCP hydroxylase [7]", "result": "low micromolar range"}]}, {"molecule": "Oc1c(Cl)c(Cl)cc(Cl)c1Cl", "note": "[TCP, 2,3,5,6-tetrachlorophenol]", "values": [{"measurement": "Hill coefficient nH", "setting": "PCP hydroxylase [5]", "result": 2}, {"measurement": "H2O2 appearance", "setting": "PCP hydroxylase [1]", "result": "0.0132 ± 0.008", "unit": "s⁻¹"}, {"measurement": "TCHQ, reaction components after 1 min incubation at room temperature", "setting": "PCP hydroxylase [6]; no β-ME, 25 μM ascorbate", "result": "78 ± 11"}, {"measurement": "TCP, reaction components after 1 min incubation at room temperature", "setting": "PCP hydroxylase [6]; no β-ME, 25 μM ascorbate", "result": "10 ± 1"}, {"measurement": "TCHQ, reaction components after 1 min incubation at room temperature", "setting": "PCP hydroxylase [6]; β-ME 6, 25 μM ascorbate", "result": "75 ± 8"}, {"measurement": "TCP, reaction components after 1 min incubation at room temperature", "setting": "PCP hydroxylase [6]; β-ME 6, 25 μM ascorbate", "result": "10 ± 1"}, {"measurement": "THTH, reaction components after 1 min incubation at room temperature", "setting": "PCP hydroxylase [6]; β-ME 6, 25 μM ascorbate", "result": "9 ± 1"}, {"measurement": "NADPH /product", "setting": "PCP hydroxylase [2]", "result": 1.5}, {"measurement": "NADPH disappearance", "setting": "PCP hydroxylase [2]", "result": "0.111 ± 0.018", "unit": "s⁻¹"}, {"measurement": "Product appearance", "setting": "PCP hydroxylase [2]", "result": "0.076 ± 0.008", "unit": "s⁻¹"}, {"measurement": "Dissociation constants (in words)", "setting": "PCP hydroxylase [7]", "result": "low micromolar range"}]}, {"molecule": "B1", "values": [{"measurement": "stoichiometry N", "setting": "SEC", "result": 2}]}]}
